Screens deposited in PubChem BioAssay by several laboratories.
DNA FID counter – fluorescent intercalator displacement, NS3 helicase counter-screen | DNA fluorescent intercalator displacement, fluorescence | inhibition, % at 7.9 µM | hit rate 0.17% among 290,000; in the data active means inhibition above about 37%;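 further: higher means more ethidium bromide displaced from hairpin DNA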
HCV NS3 hel inh – HCV NS3 helicase inhibition | NS3 helicase DNA unwinding, Cy5 molecular beacon fluorescence | inhibition, % at 10.9 µM | hit rate 0.56% among 290,000 | AID 1800;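 active means inhibition above the mean of all tested compounds plus 3 SD, set per campaign, cut at about 35% in these data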
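Control set: DMSO versus 110 µM thioflavine S; Material: NS3 helicase fragment of HCV; Measured by: Cy5 fluorescence at 0 and 60 min, beacon hairpin quenching; Read-out basis: percent inhibition from t60/t0 fluorescence ratio; Times: reaction time 60 min, 25 °C; Repeats: single replicate; Compound dosing: single dose, 10.9 µM nominal final, DMSO 0.8% final.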
PP5 inh – PP5 (human) phosphatase inhibition; AID 1987; purified PP5c, OMFP substrate fluorescence; hit rate 0.18% among 320,000; inhibition, % at 6.7 µM;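 active means inhibition above the campaign's mean inhibition across all tested compounds plus 3 SD, cut at about 9.5% in these data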
PP1 counter – counter-screen for PP5 inhibitors: inhibitors of human PP1-alpha; AID 2235; P62136; inhibition, % at 6.7 µM; hit rate 0.9% among 320,000; purified PP1alpha, OMFP fluorescence;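 active means inhibition above the mean inhibition of all tested compounds plus 3 SD, computed separately for each screening campaign, cut at about 15% in these data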
Target sequence (P62136 whole entry, looked up): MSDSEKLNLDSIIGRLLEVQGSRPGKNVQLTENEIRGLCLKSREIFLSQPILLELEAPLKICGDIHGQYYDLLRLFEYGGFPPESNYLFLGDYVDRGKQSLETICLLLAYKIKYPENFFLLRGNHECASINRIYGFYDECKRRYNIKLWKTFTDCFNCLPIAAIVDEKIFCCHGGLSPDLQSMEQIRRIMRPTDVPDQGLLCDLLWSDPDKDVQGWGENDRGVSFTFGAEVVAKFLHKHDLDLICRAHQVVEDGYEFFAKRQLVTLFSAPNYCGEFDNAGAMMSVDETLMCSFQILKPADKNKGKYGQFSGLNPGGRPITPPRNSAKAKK
HIF activator – HIF pathway transcriptional activation; U2OS HRE-luciferase reporter, luminescence; normalized: DMSO 0%, desferrioxamine 100%; activation, % at 7.5 µM (by protocol); hit rate 0.32% among 300,000; AID 1910;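 active means mean activation of at least 10% of the iron chelator positive control signal, with at least half of replicates also reaching 10%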
Of the large screens only hits and unclear results are named; the others gave an inactive call. Compounds with a hit are over-represented: about 1.9% of the library has one in this group of screens.

COc1ccc2c(c1)c(C(=O)CN1CCc3ccccc3C1)c(C)n2C	HIF activator 44.1
CCOC(=O)c1cnc2ccc(OCC)cc2c1NCCCN1CCOCC1	DNA FID counter 55
CCCn1cc(NC(=O)c2cc(-c3ccccc3)on2)cn1	HIF activator 10
O=C(/C=C/c1ccc(Br)cc1)c1ccc(NC2=NCCCS2)cc1	DNA FID counter 36.9
C(=C\c1ccccc1)/C=N/Nc1nc2ccccc2[nH]1	PP1 counter 15.9
Oc1c(Cl)cc(Cl)cc1Sc1cc(Cl)cc(Cl)c1O	PP1 counter 39.6
COc1ccccc1NC(=O)CSc1nccn1Cc1ccccc1	none
O=C(CN1c2ccccc2Sc2ccccc21)NNC(=S)Nc1ccc(Cl)cc1Cl	PP1 counter 20.2
O=C(Cn1ncc2c3ccccc3n(Cc3ccccc3F)c2c1=O)NCCN1CCOCC1	HIF activator 32
COc1ccc(S(=O)(=O)Nc2cc(C)c(O)c(S(=O)(=O)c3ccccc3)c2)cc1	none
COc1ccc(C[C@H]2CN3C(=NC[C@H]3C)N2CCNC(=O)c2ccc(C)c(Br)c2)cc1	DNA FID counter 40
CCOC(=O)c1sc2ncnc(Nc3cccc(C(=O)O)c3)c2c1C	none
CCOC(=O)C1(Cc2ccccc2C(F)(F)F)CCN(C2CCN(C(C)C)CC2)CC1	DNA FID counter 44.7 (no result: HIF activator)
c1ccc(-c2nnc3sc(-c4cc5ccccc5o4)nn23)cc1	HIF activator 17.2
O=C(O)c1ccc2noc(-c3ccccc3)c2c1	none
CC(C)OP(=O)(OC(C)C)/C(C=O)=N\Nc1ccc([N+](=O)[O-])cc1	none
O=C(C1COc2ccccc2O1)N1CCc2ccccc2C1 (stereo not given)	none
CC(C)(C)CC(C)(C)NC(=S)Nc1ccc(S(=O)(=O)N2CCOCC2)cc1	none
Cc1ccc(S(=O)(=O)N2CCOCC2)cc1NC(=O)CNC1CCCC1	none
CCn1c2ccccc2c2cc(NC(=O)COC(=O)c3ccccc3F)ccc21	none
N=c1n(CCN2CCCC2)c2ccccc2n1CC(O)c1ccc(Cl)c(Cl)c1 (stereo not given)	DNA FID counter 48.3
Nc1ccc(C(=O)O)cc1	none (no result: DNA FID counter, HCV NS3 hel inh)
CC(=O)Nc1ccc2ccccc2c1	none
CCCCCCc1cc2cc(-c3nnc(-c4ccccc4O)o3)c(=O)oc2cc1O	none
CCN1CN(CCc2ccccc2)CNC1=S	HIF activator 269.8
C=CCn1c(SCC(=O)NC2CCCC2)nnc1-c1ccccn1	none
O=C(Nc1ncccc1O)c1ccc2c(c1)OCCO2	HIF activator 12.5 (no result: DNA FID counter, HCV NS3 hel inh)
CCOC(=O)c1c(-n2cnnn2)sc2c1CCCC2	none
COc1ccc(CNC(=S)N/N=C/c2ccc(OC)c(OC)c2)cc1	none
N#CCC(=O)Nc1ccc(C(=O)NCCC(c2ccccc2)c2ccccc2)cc1	PP1 counter 16.0
C(C#CCCCCCCCCC[n+]1ccccc1)#CCCCCCCCCC[n+]1ccccc1	DNA FID counter 42.9
Oc1cccc2ccc[n+](CC(O)Cn3c4ccccc4c4ccccc43)c12 (stereo not given)	DNA FID counter 39
CC(=O)Nc1ccc(Oc2cc(NC(C)=O)cc([N+](=O)[O-])c2)cc1	none
Cc1ccc(C(=O)N(Cc2nnc(-c3ccc(Cl)cc3)o2)C2CC2)o1	none (no result: DNA FID counter, HCV NS3 hel inh, HIF activator)
CCc1n[nH]c(=S)n1/N=C/c1ccc(-c2ccc(Br)cc2)o1	HIF activator 22 (no result: DNA FID counter, HCV NS3 hel inh)
Cc1cc(=O)oc2cc(NC(=O)C(CCCN=C(N)N)NC(=O)OCc3ccccc3)ccc12 (stereo not given)	DNA FID counter 41.3 (no result: PP5 inh, PP1 counter)
Brc1ccc(-c2nnc(Cc3ccccc3)o2)cc1	none
Oc1ccc(N=Nc2ccc3c(c2)OCCO3)c2ncccc12	PP1 counter 15.7
CN1CCN(c2ccc(NC(=O)CSc3nnnn3-c3ccccc3Cl)cc2)CC1	DNA FID counter 37
O=C(Nc1nnc(-c2ccc(Br)cc2)o1)c1cccc(N2C(=O)CCC2=O)c1	none (no result: DNA FID counter, HCV NS3 hel inh)
Cc1cc(/C=N/n2c(COc3ccccc3)nc3ccccc3c2=O)c(O)c([N+](=O)[O-])c1	HIF activator 14.5
COc1ccc(CNC(=S)N/N=C/c2ccc(O)c(OC)c2)cc1	HIF activator 20.5
O=C(c1cccc(C(F)(F)F)c1)C1CCCN(C(=O)Cn2cncn2)C1 (stereo not given)	HIF activator 11
CN(C)S(=O)(=O)c1ccc(C(=O)Nc2nc(-c3cc4ccccc4o3)cs2)cc1	none
Cc1ccc(OCCCN2C(=O)C(=O)c3cc(C)ccc32)cc1	PP1 counter 16.6
Cc1ccc(-c2[nH]ncc2/C=N/n2c(COc3ccccc3)nc3ccccc3c2=O)cc1	none
COC(=O)C1=C(C)N(Cc2ccccc2)C(=NCCCCO)N[C@H]1c1ccccc1	PP1 counter 16
COc1ccc(-c2nnc(NC(=O)Cc3ccccc3)o2)cc1	none
CC1CCCN(C(=S)NC2CCCC2)C1 (stereo not given)	none
Oc1[nH]c2ccc(Br)cc2c1N=NC(=S)N1CCOCC1	HIF activator 161
CCCN1CC(O)=C(C#N)C1=O	none
CCOC(=O)Cc1nn(CC)c(=O)c2ccccc12	HIF activator 90
O=C(O)CCC1c2cc3c4cc2OC2Oc5cc6c(cc51)C(CCC(=O)O)c1cc5c7cc1OC(O6)c1cc6cc(c1)Oc1cc(cc(C(=O)O)c1)Oc1cc8cc(c1)C(Oc1cc(c(cc1C5CCC(=O)O)C3CCC(=O)O)OC(O4)c1cc(cc(c1)Oc1cc(cc(C(=O)O)c1)O8)Oc1cc(cc(C(=O)O)c1)Oc1cc(cc2c1)Oc1cc(cc(C(=O)O)c1)O6)O7 (stereo not given)	PP5 inh 13, PP1 counter 91 (no result: DNA FID counter, HCV NS3 hel inh)
Clc1ccc(-c2nnc3sc(-c4ccc(Br)o4)nn23)cc1	none (no result: HIF activator)
CCOc1ccc(NC(=S)N2CCN(S(=O)(=O)c3ccc(C)cc3)CC2)cc1	none
CCOc1ccc2nc(N3C(=O)C(O)=C(C(=O)c4ccco4)C3c3ccco3)sc2c1 (stereo not given)	none (no result: DNA FID counter, HCV NS3 hel inh, HIF activator)
COc1ccc(-n2c(C)cc(-c3cn4cccc(C)c4n3)c2C)cc1	PP1 counter 15.2
CC(C)(C)/C(O)=C(/C#N)c1nc2ccccc2[nH]1	none
COC(=O)c1ccc(NC(=O)C2C3C=CC(C3)C2C(=O)O)cc1 (stereo not given)	none
COc1ccc(-c2cc(C(F)F)n3ncc(C(=O)Nc4cccc(S(=O)(=O)N5CCOCC5)c4)c3n2)cc1	none
